CXCR6 inh: CXCR6 receptor inhibitors, primary screen, cell-based, beta-arrestin, luminescence, CHO-K1 PathHunter, 1536-well | inhibition, % at 20 µM | 360,000 tested, 0.36% active | C-X-C chemokine receptor type 6 (Homo sapiens), O00574 | AID 602244, 2012; in the data active means inhibition above about 34%, passing the limit was not always enough;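 further: antagonist mode with CXCL16 agonist at 10 nM final; 0% = 10 nM CXCL16 with DMSO and 100% = unstimulated wells without agonist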
Target sequence (O00574 whole entry, looked up): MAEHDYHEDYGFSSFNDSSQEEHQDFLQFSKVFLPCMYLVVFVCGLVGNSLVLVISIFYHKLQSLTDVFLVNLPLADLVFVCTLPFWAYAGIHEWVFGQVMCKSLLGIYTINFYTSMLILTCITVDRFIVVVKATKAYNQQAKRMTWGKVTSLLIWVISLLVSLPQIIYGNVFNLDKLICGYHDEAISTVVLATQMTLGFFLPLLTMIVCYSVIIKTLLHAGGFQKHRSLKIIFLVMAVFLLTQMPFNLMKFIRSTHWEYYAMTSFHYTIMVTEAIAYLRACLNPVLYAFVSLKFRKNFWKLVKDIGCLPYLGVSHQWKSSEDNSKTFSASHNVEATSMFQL
APJ ag: agonists of human apelin receptor APJ, primary screen, CHO-K1 cells, PathHunter beta-arrestin, luminescence | 0% DMSO wells, 100% apelin | 330,000 tested, 0.11% active | AID 2520, 2010 | P35414 | activation, % at 20 µM;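 active means activation more than six SD over the plate average, tested at 20 µM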;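 further: 0% = DMSO alone and 100% = apelin-13 at 10 nM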
Target sequence (P35414 whole entry, looked up): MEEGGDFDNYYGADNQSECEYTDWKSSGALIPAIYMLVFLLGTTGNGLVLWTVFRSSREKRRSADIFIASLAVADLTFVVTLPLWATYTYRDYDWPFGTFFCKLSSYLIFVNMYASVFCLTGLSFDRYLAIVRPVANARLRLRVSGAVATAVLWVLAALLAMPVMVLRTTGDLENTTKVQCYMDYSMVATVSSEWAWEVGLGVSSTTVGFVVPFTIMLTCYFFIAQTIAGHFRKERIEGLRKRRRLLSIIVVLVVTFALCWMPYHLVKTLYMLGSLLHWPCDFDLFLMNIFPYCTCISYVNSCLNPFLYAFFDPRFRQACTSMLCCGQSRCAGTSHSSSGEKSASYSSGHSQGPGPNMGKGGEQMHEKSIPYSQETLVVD
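assay system = CHO-K1 APJ beta-arrestin complementation cell line | input = cell density 1000 per well | dosing = compound 20 µM once, DMSO 1% | timing = compound 90 min 25 °C, reagent 1 h | measured by = luminescence from split beta-galactosidase complementation, Galacton Star/Emerald II substrate | read-out basis = APJ agonist activity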
EBI2 antag: EBI2 receptor antagonists, beta-arrestin recruitment, primary screen, cell-based, luminescence, 7a,25-OHC stimulation, uHTS | G-protein coupled receptor 183 (Homo sapiens), P32249 | AID 651636, 2012 | inhibition, % at 5 µM | 7a,25-OHC stimulated | 360,000 tested, 0.81% active; in the data active means inhibition above about 38%;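 further: enzyme fragment complementation signal reports receptor beta-arrestin coupling in cells; 0% = agonist plus DMSO wells and 100% = wells without agonist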
APJ antagonist: antagonists of human apelin receptor APJ, primary screen, CHO-K1 cells, beta-arrestin complementation, luminescence | P35414 | inhibition, % at 20 µM | 330,000 tested, 0.32% active | AID 2521, 2010;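 active means inhibition above about 40% at 20 µM, limit read from the data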;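 further: cells challenged with 10 nM apelin-13 agonist together with compound; plate controls were apelin-13 plus DMSO wells for no effect and DMSO wells lacking apelin-13 for full effect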
CCR6 antag: CCR6 receptor antagonists, primary screen, cell-based, CHO-K1, luminescence, beta-arrestin, uHTS; CHO-K1 CCR6 PathHunter beta-arrestin, CCL20-stimulated; inhibition, % at 20 µM; 340,000 tested, 0.49% active; AID 493098, 2011;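 active means compounds whose inhibition of the agonist-driven luminescence signal at 20 µM reaches about 50%, limit read from the data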;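 further: cells stimulated with CCL20 at 14 nM final; plate controls were DMSO with CCL20 for no effect and DMSO without agonist for full effect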
EBI2 antag conf: EBI2 antagonist hit retest, beta-arrestin, confirmation, cell-based, single concentration, luminescence, 7a,25-OHC stimulation; inhibition, % at 5 µM; 7a,25-OHC antagonism; AID 651997, 2013; shares compounds with EBI2 antag; 2,400 tested, 29% active;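 active means inhibition of at least 50%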
EBI2 agonist: EBI2 agonist activity of antagonist hits, confirmation, counter-screen for EBI2 antagonist project, cell-based, single concentration, agonist mode, luminescence; shares compounds with EBI2 antag; EBI2-expressing cells, 60 min; 0% vehicle, 100% 7α,25-dihydroxycholesterol control; activation, % at 5 µM; 2,400 tested, under 10 active;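 active means activation of at least 50%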
bGal counter: E. coli beta-galactosidase enzyme inhibition, confirmation, counter-screen for EBI2 antagonist project, biochemical, luminescence, single concentration | inhibition, % at 5 µM | shares compounds with EBI2 antag | 2,400 tested, 1% active | purified beta-galactosidase, luminescent Galacton Star, 15 min;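 active means replicate-average signal at least 3 plate SD below neutral wells, shown as high inhibition, flagging enzyme-inhibiting false positives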;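 further: 0% = DMSO wells with enzyme and 100% = wells lacking enzyme; higher means stronger loss of beta-gal luminescence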
Starred values were filed as active, the others as inactive; . = no result shown. This is a sample that favours compounds with a hit; in the whole collection about 1.5% have one here.

SMILES	CXCR6 inh	APJ ag	EBI2 antag	APJ antagonist	CCR6 antag	EBI2 antag conf	EBI2 agonist	bGal counter
COc1ccc(CCC(=O)N2CCN(S(=O)(=O)c3ccc(C)cc3)CC2)cc1	-3.1	-3.2	49.4*	8.9	8.3	21.2	0.5	3.9
CN(CC(=O)Nc1ccc(Cl)c(C(F)(F)F)c1)C(=O)C1CCN(C(=O)c2ccc(Cl)cc2)CC1	-13.2	.	55.6*	.	-2.1	39.4	-0.9	-20.3
CC1CCN(S(=O)(=O)c2ccc3c(c2)N(C)C(=O)CC(=O)N3C)CC1	-0.4	-4.6	-2.5	8.4	-12.6	.	.	.
C[C@@H]1CN([C@H](C)CO)C(=O)CCCn2nncc2CO[C@@H]1CN(C)S(=O)(=O)c1cccc(F)c1	3.9	.	55.9*	.	.	27.0	-0.5	5.2
Cc1ccc(CNC(=O)C2CCN(S(=O)(=O)c3ccc(Br)s3)CC2)cc1	0.2	2.7	91.9*	-9.8	18.7	61.2*	-1.5	-5.8
Cc1ccc(S(=O)(=O)N2CCN(C(=O)c3cc4c(s3)CCCC4)CC2)c(C)c1	5.5	-2.9	67.7*	11.2	19.8	34.1	-0.8	-10.9
COC(=O)c1ccc(CSc2nnc(Nc3ccc(C)cc3)s2)o1	-4.6	-1.8	37.7*	-30.4	6.5	48.2	1.8	7.1
Cc1ccc(S(=O)(=O)NCCC(=O)NCC(=O)Nc2c(C)cccc2C)cc1C	7.0	-4.6	-2.3	8.6	4.2	.	.	.
CC(Sc1nc2cc([N+](=O)[O-])ccc2n1-c1ccc(F)cc1)C(=O)NCc1ccc2c(c1)OCO2 (stereo unspecified)	24.2	0.3	54.2*	15.5	28.9	32.5	-1.6	8.9
CS(=O)(=O)N(CC(=O)NCCSc1ccccc1)c1ccc2c(c1)OCO2	11.3	-3.3	21.9	0.2	9.9	.	.	.
COc1ccc(N2CCN(c3oc(COc4ccccc4Cl)nc3C#N)CC2)cc1	-5.4	-1.7	21.3	-12.7	1.4	.	.	.
CC(C)CC(c1nnnn1C(C)C)N1CCN(c2ccccc2)CC1 (stereo unspecified)	-2.4	-4.9	-4.2	1.5	-10.5	.	.	.
O=C(CN1C(=O)C2C3C=CC(C3)C2C1=O)OCC(=O)c1ccc(Cl)cc1 (stereo unspecified)	3.4	9.4	4.4	3.3	13.0	.	.	.
CC(CC(=O)N(C)c1c(N)n(Cc2ccccc2)c(=O)[nH]c1=O)c1ccccc1 (stereo unspecified)	3.7	4.0	-7.3	17.3	1.8	.	.	.
CS(=O)(=O)N(CC(=O)NCCSc1ccc(Cl)cc1)c1ccc2c(c1)OCO2	-8.5	-0.3	87.1*	6.7	39.0	63.3*	-0.1	3.2
Cc1cc2oc(=O)cc(CN(Cc3ccccc3)Cc3ccccc3)c2cc1Cl	1.2	.	52.2*	.	.	51.2*	-0.4	-4.0
O=C(CSc1ccc2c(c1)OCCO2)Nc1ncc(Cl)cc1Cl	2.0	-3.2	-1.4	13.0	1.4	.	.	.
COc1cc(NC(=O)CSCc2cnn(-c3ccccc3)c2-n2cccc2)cc(OC)c1	0.0	-0.8	37.3*	6.7	23.1	13.7	-1.7	-12.7
COc1ccc(-n2c(Cc3cccn3C)nnc2SCC(=O)Nc2ccccc2OC)cc1	-8.1	0.4	45.0*	8.5	5.5	31.2	1.1	10.5
COc1ccc([C@H]2CC(=O)C=C(/C=C/c3ccc(C(F)(F)F)cc3)C2)cc1	6.1	-4.1	65.1*	8.0	-9.4	33.1	0.2	8.6
O=[N+]([O-])c1ccc(CN2CCN(c3ccc([N+](=O)[O-])cc3)CC2)cc1	0.2	-0.3	9.2	6.9	21.8	.	.	.
Cc1cc(C)c(S(=O)(=O)N2CCN(C(=O)c3cc4ccccc4o3)CC2)c(C)c1	1.7	-1.1	90.1*	9.8	2.8	83.5*	2.7	6.8
Cc1ccc(-c2nnc(N3CCN(C(=O)COc4cccc(C)c4)CC3)c3ccccc23)cc1	-1.0	0.8	63.1*	8.1	12.4	31.9	-1.0	-11.9
O=c1c2[nH]cnc2n(-c2cccc(Br)c2)c(=O)n1Cc1ccccc1	12.5	-2.4	-1.0	22.6	33.3	.	.	.
O=C(COC(=O)Cc1ccccc1F)NNC(=O)c1ccc([N+](=O)[O-])cc1	-15.8	18.1	-11.9	-6.0	-14.5	.	.	.
SMILES	CXCR6 inh	APJ ag	EBI2 antag	APJ antagonist	CCR6 antag	EBI2 antag conf	EBI2 agonist	bGal counter
O=C(c1ccc(Cl)cc1)N1CCC(O)(CSc2ccc(Cl)cc2Cl)CC1	-15.6	1.4	65.5*	-16.1	-7.8	55.7*	0.6	12.3
CCN(CC)c1ccc(C(=O)NNC(=O)CCNC(=O)c2ccccc2)cc1	2.2	-2.3	-4.9	2.3	-1.3	.	.	.
COc1cc(CN(C(=S)NCC(=O)NC2CC2)C2CCCC2)cc(OC)c1OC	-1.8	3.5	2.0	3.3	5.2	.	.	.
CC(c1nc2ccccc2c(=O)[nH]1)N1CCN(S(=O)(=O)c2ccc(F)c(Cl)c2)CC1 (stereo unspecified)	-5.3	.	58.9*	.	.	48.1	1.4	-0.1
COC(=O)[C@@]1(Cc2ccc(OC)cc2)[C@@H]2C(=CC(=O)[C@H]2CC(=O)C(=O)N2CCCC2)CN1C(=O)c1ccccc1	1.0	2.5	47.4*	3.9	17.2	61.2*	0.5	2.4
N/C(=N\OC(=O)CCCc1ccccc1)c1cccc([N+](=O)[O-])c1	-12.8	13.9	2.9	-17.4	-3.7	.	.	.
O=C(C[C@@H]1C/C=C\C[C@H](Cc2ccc(F)cc2)C(=O)OC[C@H]2CCCN2C1=O)NCCO	-2.2	-3.6	-7.5	1.4	11.5	.	.	.
CN(CC(=O)Nc1ccc(Cl)c(C(F)(F)F)c1)C(=O)C1CCC1	-5.9	-8.7	-13.0	8.8	25.1	.	.	.
CCN(C(=O)CSc1nnc(C)c(=O)[nH]1)c1cccc2ccccc12	-4.5	-0.8	-8.6	-12.2	2.5	.	.	.
COCCOC(=O)c1c(NC(=O)CN2c3ccccc3CC2C)sc(C(N)=O)c1C (stereo unspecified)	-0.8	-1.4	65.4*	4.1	10.2	31.0	-0.7	2.5
Cc1ccc(C)c2nc3sc(C(=O)N4CCOCC4)c(N)c3cc12	0.3	-1.2	29.4	5.3	-3.0	.	.	.
CCCS(=O)(=O)Nc1cc(C(F)(F)F)ccc1OCCOC	0.8	-4.2	8.2	10.9	-14.8	.	.	.
O=C(COc1ccccc1Br)NCCC1=CCCCC1	3.5	-3.6	16.5	4.5	15.5	.	.	.
